Results published in ChEMBL document CHEMBL1124953, “Orally effective acid prodrugs of the beta-lactamase inhibitor sulbactam” (J Med Chem, 1990).

How the values were obtained:
[1] = Area under curve (AUC) was determined; type: ADME; design: concentration or dose not given beside the values
How it was run: (§1)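 Male outbred CD rats (70-90 g), five per prodrug, given 10 mg/kg orally in CMC diluent. Orbital plexus blood into heparinized tubes, plasma sampled over 4 h. Plasma sulbactam quantified by synergistic agar-well bioassay: Pasteurella hemolytica (ATCC 43823) in Mueller-Hinton agar with ampicillin and triphenyltetrazolium chloride, 18 h at 37 °C. Standard curve 10-0.1 μg/mL in rat plasma, zone-size regression. AUC and Cmax from concentration-time plot.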

[2] = Maximum Concentration of the compound.; type: ADME, organism-based; details: in vivo; how it was run: as §1

Row | AUC [1] [ng·h/mL] | Cmax [2] [ng/mL] | SMILES
1 | 10000 | 8200 | CC1(C)[C@H](C(=O)OCOC(=O)CCCC(=O)O)N2C(=O)C[C@H]2S1(=O)=O
2 | 2300 | 1600 | CC1(C)[C@H](C(=O)OCOC(=O)CCCCC(=O)OCc2ccccc2)N2C(=O)C[C@H]2S1(=O)=O
3 | 3500 | 2000 | CC1(C)[C@H](C(=O)OCOC(=O)CC(=O)O)N2C(=O)C[C@H]2S1(=O)=O
4 | 7500 | 5200 | CC1(C)[C@H](C(=O)OCOC(=O)CCCCC(=O)O)N2C(=O)C[C@H]2S1(=O)=O
5 | 6200 | 3900 | CC(C)(C(=O)O)C(=O)OCOC(=O)[C@@H]1N2C(=O)C[C@H]2S(=O)(=O)C1(C)C
6 | 8500 | 6200 | CC(C)(C)C(=O)OCOC(=O)[C@@H]1N2C(=O)C[C@H]2S(=O)(=O)C1(C)C [SULBACTAM PIVOXIL]

Row | SMILES | AUC [1] [ng·h/mL] | Cmax [2] [ng/mL]
7 | CC1(C)[C@H](C(=O)O)N2C(=O)C[C@H]2S1(=O)=O [SULBACTAM] | 1400 | 700
